Data as given in ChEMBL document CHEMBL3593177, “Benzimidazole derivatives as potential dual inhibitors for PARP-1 and DHODH” (Bioorg Med Chem, 2015).

What was measured:
[1] = target: T1, Dihydroorotate dehydrogenase (quinone), mitochondrial (Homo sapiens, UniProt Q02127); assay: Inhibition of DHODH (unknown origin) using L-DHO, DUQ, DCIP as substrate preincubated for 30 mins followed by substrate addition measured after 20 mins by multilabel plate reader analysis
[2] = target: Poly [ADP-ribose] polymerase 1 (Homo sapiens, UniProt P09874); assay: Inhibition of PARP-1 (unknown origin) assessed as incorporation of biotinylated poly (ADP-ribose) onto histone protein after 60 mins by TACS-Sapphire substarte-based colorimetric analysis
[3] = target: T1, Dihydroorotate dehydrogenase (quinone), mitochondrial; assay: Inhibition of DHODH (unknown origin) using L-DHO, DUQ, DCIP as substrate at 10 uM preincubated for 30 mins followed by substrate addition measured after 20 mins by multilabel plate reader analysis relative to control
Procedure, shortened: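 Single-concentration screen at 10 µM. DHODH (25 ng) was preincubated with compound for 30 min at room temperature in 50 mM Tris-HCl, 150 mM KCl, 0.8% Triton, pH 8.0, with 1% DMSO final. The reaction was started with a substrate mix of 20 mM L-DHO, 2 mM DUQ and 2 mM DCIP (added-mix concentrations). DCIP reduction was followed as the drop in A610, read from 20 min, every 10 min for 1 h.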

[4] = target: T1, Dihydroorotate dehydrogenase (quinone), mitochondrial; assay: Inhibition of DHODH (unknown origin) using L-DHO, DUQ, DCIP as substrate at 1 uM preincubated for 30 mins followed by substrate addition measured after 20 mins by multilabel plate reader analysis relative to control
[5] = target: T1, Dihydroorotate dehydrogenase (quinone), mitochondrial; assay: Inhibition of human DHODH using L-DHO, DUQ, DCIP as substrate preincubated for 30 mins followed by substrate addition measured after 20 mins

T1 sequence (Q02127 whole entry): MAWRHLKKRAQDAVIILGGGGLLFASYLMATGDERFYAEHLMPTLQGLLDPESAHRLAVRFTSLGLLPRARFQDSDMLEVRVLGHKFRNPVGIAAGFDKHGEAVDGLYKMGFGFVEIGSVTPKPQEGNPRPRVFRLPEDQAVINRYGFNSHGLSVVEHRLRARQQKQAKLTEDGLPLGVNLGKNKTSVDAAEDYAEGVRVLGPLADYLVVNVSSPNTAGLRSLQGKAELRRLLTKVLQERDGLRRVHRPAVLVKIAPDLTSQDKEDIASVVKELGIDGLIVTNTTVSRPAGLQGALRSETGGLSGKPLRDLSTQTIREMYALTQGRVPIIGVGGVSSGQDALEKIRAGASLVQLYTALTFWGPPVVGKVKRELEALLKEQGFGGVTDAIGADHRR
Poly [ADP-ribose] polymerase 1, sequence (P09874 whole entry): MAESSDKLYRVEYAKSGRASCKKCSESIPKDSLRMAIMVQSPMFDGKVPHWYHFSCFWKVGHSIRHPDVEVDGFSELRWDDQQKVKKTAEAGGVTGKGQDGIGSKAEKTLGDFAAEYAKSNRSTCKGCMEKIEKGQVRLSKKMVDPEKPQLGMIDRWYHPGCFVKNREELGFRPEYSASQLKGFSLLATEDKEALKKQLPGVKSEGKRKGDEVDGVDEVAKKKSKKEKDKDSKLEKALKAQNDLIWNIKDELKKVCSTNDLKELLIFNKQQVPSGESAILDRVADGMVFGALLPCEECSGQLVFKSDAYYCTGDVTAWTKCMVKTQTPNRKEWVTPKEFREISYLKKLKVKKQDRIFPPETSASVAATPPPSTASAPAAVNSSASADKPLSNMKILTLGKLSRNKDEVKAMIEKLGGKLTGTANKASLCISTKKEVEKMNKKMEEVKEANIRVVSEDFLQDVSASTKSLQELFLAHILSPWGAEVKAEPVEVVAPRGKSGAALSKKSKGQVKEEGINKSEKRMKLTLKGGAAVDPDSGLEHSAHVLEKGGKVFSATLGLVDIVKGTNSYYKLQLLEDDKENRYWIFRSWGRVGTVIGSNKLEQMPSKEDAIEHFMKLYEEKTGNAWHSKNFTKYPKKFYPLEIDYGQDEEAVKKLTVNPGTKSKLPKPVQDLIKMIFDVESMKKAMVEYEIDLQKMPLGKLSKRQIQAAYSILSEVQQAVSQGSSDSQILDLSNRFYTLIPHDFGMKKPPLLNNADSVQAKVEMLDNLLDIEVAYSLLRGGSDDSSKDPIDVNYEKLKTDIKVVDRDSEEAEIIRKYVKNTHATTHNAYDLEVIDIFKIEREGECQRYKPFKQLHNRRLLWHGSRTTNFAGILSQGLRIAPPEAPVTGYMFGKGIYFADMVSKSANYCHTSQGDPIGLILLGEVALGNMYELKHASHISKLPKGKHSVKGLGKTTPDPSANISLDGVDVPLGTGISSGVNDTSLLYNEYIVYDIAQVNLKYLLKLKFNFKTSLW

Cc1cc(C(N)=O)c2nc(-c3ccc(-c4ccccc4)cc3)[nH]c2c1
IC50 [1]: 7800 nM

COc1cc(-c2ccc(-c3nc4c(C(N)=O)cc(F)cc4[nH]3)c(F)c2)ccc1NC(=O)C1CC1
IC50 [2]: 980 nM

NC(=O)c1cccc2[nH]c(-c3ccc(C(F)(F)F)cc3)nc12
inhibition [3]: < 15%

COc1ccc(-c2nc3c(C(N)=O)cccc3[nH]2)cc1
inhibition [3]: < 15%

CC(=O)Nc1cccc(-c2ccc(-c3nc4c(C(N)=O)cccc4[nH]3)cc2)c1
IC50 [2]: 460 nM
inhibition [4]: 45%

NC(=O)c1cc(F)cc2[nH]c(-c3ccc(-c4ccc(NC(=O)C5CC5)cc4F)cc3F)nc12
IC50 [2]: 84 nM

Cc1cc(C(N)=O)c2nc(-c3ccc(C#N)cc3)[nH]c2c1
inhibition [3]: < 15%

Cc1cc(C(N)=O)c2nc(-c3ccc(C(F)(F)F)cc3)[nH]c2c1
inhibition [3]: < 15%

CCC(=O)Nc1ccc(-c2ccc(-c3nc4c(C(N)=O)cc(F)cc4[nH]3)cc2)cc1
IC50 [2]: 1720 nM
inhibition [3]: < 15%

O=C(O)c1cccc2[nH]c(-c3ccc(-c4ccccc4)cc3)nc12
IC50 [5]: 750 nM

CC(=O)Nc1ccccc1COc1ccc(-c2ccc(-c3nc4c(C(=O)O)cc(C)cc4[nH]3)cc2)cc1
IC50 [1]: 300 nM
IC50 [2]: 10600 nM

NC(=O)c1cccc2[nH]c(-c3ccc(-c4ccc(OCCCN5CCCCC5)cc4)cc3)nc12
IC50 [2]: 2280 nM
inhibition [3]: < 15%

CC(=O)Nc1ccc(COc2ccc(-c3ccc(-c4nc5c(C(=O)O)cc(C)cc5[nH]4)cc3)cc2)cc1
IC50 [1]: 13 nM

COc1cc(-c2ccc(-c3nc4c(C(N)=O)cc(F)cc4[nH]3)cc2)ccc1NC(=O)C1CC1
IC50 [2]: 5960 nM
inhibition [3]: < 15%

NC(=O)c1cccc2[nH]c(-c3ccc(-c4cncc(CN5CCCC5)c4)cc3)nc12
IC50 [2]: 61 nM

NC(=O)c1cccc2[nH]c(-c3ccc(-c4cncc(C(=O)N5CCCC5)c4)cc3)nc12
IC50 [2]: 29 nM

CC(=O)Nc1ccccc1-c1ccc(-c2nc3c(C(N)=O)cccc3[nH]2)cc1
IC50 [2]: 140 nM

CC(=O)Nc1cccc(-c2ccc(-c3nc4c(C(=O)O)cc(C)cc4[nH]3)cc2)c1
IC50 [1]: 1380 nM

NC(=O)c1cccc2[nH]c(-c3ccc(-c4ccc(C(=O)N5CCCC5)cc4)cc3)nc12
IC50 [2]: 310 nM

NC(=O)c1cccc2[nH]c(-c3ccc(-c4ccc(OCCN5CCCCC5)cc4)cc3)nc12
IC50 [2]: 720 nM

NC(=O)c1cccc2[nH]c(-c3ccc(-c4ccc(N)nc4)cc3)nc12
IC50 [2]: 32 nM

CC(=O)Nc1cccc(COc2ccc(-c3ccc(-c4nc5c(C(=O)O)cc(C)cc5[nH]4)cc3)cc2)c1
IC50 [1]: 28 nM

NC(=O)c1cccc2[nH]c(-c3ccc(-c4ccccc4)cc3)nc12
IC50 [1]: 9800 nM
IC50 [2]: 710 nM

NC(=O)c1cc(F)cc2[nH]c(-c3ccc(-c4cccc(NC(=O)C5CC5)c4)cc3F)nc12
IC50 [2]: 1280 nM

CC(=O)Nc1ccc(-c2ccc(-c3nc4c(C(N)=O)cccc4[nH]3)cc2)cn1
IC50 [2]: 49 nM

COc1ccc(-c2nc3c(C(N)=O)cc(C)cc3[nH]2)cc1
inhibition [3]: < 15%

CC(=O)Nc1ccc(-c2ccc(-c3nc4c(C(=O)O)cc(C)cc4[nH]3)cc2)cc1
IC50 [1]: 210 nM

Cc1cc(C(N)=O)c2nc(-c3ccc(-c4ccc(C(=O)N5CCCC5)cc4)cc3)[nH]c2c1
inhibition [3]: < 15%

NC(=O)c1cccc2[nH]c(-c3ccc(-c4ccc(C(=O)N5CCCC5)nc4)cc3)nc12
IC50 [2]: 12 nM
inhibition [3]: < 15%
